pEC50, pIC50, pKi: −log10 of the molar value. ≈ marks a conversion by molar mass, not a printed value.
Legend:
CYP1A2 [1] = biological target: T1, CYP1A2 (Homo sapiens, UniProt P05177); assay: Induction of CYP1A2 in human hepatocytes relative to control; assay type: ADME, cell-based, Hepatocyte
T1 sequence (P05177 whole entry): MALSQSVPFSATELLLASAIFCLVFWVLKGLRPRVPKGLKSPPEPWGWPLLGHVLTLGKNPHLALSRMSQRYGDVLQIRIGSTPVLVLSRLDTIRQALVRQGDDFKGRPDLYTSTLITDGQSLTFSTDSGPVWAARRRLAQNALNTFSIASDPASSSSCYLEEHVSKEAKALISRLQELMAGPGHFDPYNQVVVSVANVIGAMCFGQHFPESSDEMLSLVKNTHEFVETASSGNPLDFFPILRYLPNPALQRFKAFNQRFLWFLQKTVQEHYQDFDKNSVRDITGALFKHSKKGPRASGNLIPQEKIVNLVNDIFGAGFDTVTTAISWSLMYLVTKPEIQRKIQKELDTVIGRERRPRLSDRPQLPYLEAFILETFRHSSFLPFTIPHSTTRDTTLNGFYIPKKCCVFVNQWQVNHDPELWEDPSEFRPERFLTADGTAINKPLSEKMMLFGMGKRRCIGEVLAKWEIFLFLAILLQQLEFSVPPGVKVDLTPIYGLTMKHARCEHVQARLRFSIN

[2] = Elimination half life in Beagle dog at 1 mg/kg, iv measured upto 24 hrs by LC-MS/MS analysis; assay type: ADME, organism-based, Canis lupus familiaris; settings: in vivo, read-out: beta t1/2 (converted)
How it was run: (§1)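 Single iv and oral (suspension) dosing; iv/po doses 1/10 mg/kg in SD rat, 1/3 mg/kg in CD-1 mouse and beagle dog. Plasma PK parameters are means from two to three animals per species.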

CYP1A2 [3] = biological target: T1, CYP1A2; assay: Induction of CYP1A2 in human hepatocytes; assay type: ADME, cell-based, Hepatocyte
CYP2D6 = CYP2D6 (Homo sapiens, UniProt P10635); assay: Inhibition of CYP2D6 in human liver microsomes using dextromethorphan as substrate preincubated for 15 mins followed by NADPH addition and measured after 8 mins by LC-MS/MS analysis; assay type: ADME; settings: human, liver microsomes, probe dextromethorphan; time 23 min; read-out: INH
Sequence of CYP2D6 (P10635 whole entry): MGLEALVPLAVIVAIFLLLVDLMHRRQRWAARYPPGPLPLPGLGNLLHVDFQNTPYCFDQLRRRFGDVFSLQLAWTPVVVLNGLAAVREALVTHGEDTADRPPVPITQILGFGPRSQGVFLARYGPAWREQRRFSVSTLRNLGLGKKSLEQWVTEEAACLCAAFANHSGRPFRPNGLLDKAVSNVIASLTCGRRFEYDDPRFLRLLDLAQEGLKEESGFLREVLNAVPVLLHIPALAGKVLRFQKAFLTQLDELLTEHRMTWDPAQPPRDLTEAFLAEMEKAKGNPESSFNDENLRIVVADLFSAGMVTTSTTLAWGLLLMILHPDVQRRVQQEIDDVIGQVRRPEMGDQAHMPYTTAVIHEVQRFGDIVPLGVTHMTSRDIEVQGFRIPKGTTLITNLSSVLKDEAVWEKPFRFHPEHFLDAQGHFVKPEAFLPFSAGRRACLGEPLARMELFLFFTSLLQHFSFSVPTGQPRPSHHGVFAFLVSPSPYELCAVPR
How it was run: (§2)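 Cocktail CYP450 inhibition assay run in human liver microsomes.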

[4] = biological target: Muscarinic acetylcholine receptor M1 (Homo sapiens, UniProt P11229); assay: Antagonist activity at human muscarinic M1 receptor expressed in CHO cells co-expressing Gqi5 assessed as inhibition of acetylcholine-induced calcium mobilization; assay type: functional
Sequence of Muscarinic acetylcholine receptor M1 (P11229 whole entry): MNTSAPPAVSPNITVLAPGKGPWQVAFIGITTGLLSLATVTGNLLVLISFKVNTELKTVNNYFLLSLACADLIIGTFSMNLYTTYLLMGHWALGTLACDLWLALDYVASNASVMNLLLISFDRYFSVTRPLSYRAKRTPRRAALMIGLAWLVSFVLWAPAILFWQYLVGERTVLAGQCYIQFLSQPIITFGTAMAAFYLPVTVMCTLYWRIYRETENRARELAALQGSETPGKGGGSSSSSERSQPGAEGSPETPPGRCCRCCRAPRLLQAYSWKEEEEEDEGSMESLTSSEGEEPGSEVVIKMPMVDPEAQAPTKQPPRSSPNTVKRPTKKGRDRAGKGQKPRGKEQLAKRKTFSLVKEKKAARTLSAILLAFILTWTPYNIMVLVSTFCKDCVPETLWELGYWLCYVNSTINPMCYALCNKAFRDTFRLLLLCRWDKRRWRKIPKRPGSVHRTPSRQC
How it was run: (§3)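 CHO cells stably transfected with the given human mAChR subtype. Compound added before an EC80 concentration of acetylcholine; antagonism read as calcium mobilization. One independent determination in triplicate.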

[5] = Clearance in Sprague-Dawley rat plasma at 1.0 mg/kg, iv measured upto 24 hrs by LC-MS/MS analysis; assay type: ADME, organism-based; how it was run: as §1
[6] = Volume of distribution at steady state in CD-1 mouse at 1.0 mg/kg, iv measured upto 24 hrs by LC-MS/MS analysis; assay type: ADME, organism-based; settings: in vivo, read-out: Vdss
How it was run: (§4)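 Pharmacokinetics in Sprague-Dawley rat, CD-1 mouse and beagle dog. Intravenous dose was 1 mg/kg in each species. Oral doses were given as a suspension: 10 mg/kg in rat, 3 mg/kg in mouse and dog. Each parameter is the mean of two to three animals.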

CYP3A4 [7] = biological target: T2, CYP3A4 (Homo sapiens, UniProt P08684); assay: Induction of CYP3A4 in human hepatocytes relative to control; assay type: ADME, cell-based, Hepatocyte
T2 sequence (P08684 whole entry): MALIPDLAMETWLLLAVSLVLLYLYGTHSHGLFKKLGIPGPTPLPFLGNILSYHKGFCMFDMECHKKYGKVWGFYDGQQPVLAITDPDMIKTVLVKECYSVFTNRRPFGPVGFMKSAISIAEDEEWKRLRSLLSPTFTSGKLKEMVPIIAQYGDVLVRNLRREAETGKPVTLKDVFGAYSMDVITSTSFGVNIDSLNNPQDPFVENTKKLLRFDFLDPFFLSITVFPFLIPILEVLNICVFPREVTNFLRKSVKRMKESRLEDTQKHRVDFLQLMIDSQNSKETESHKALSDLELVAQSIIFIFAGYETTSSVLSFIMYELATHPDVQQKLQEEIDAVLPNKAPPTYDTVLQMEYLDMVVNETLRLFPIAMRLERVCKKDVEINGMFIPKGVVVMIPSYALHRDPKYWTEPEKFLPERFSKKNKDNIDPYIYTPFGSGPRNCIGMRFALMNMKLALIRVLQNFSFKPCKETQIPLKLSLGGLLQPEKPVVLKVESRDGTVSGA

[8] = Ratio of free drug concentration in brain to plasma of rat at 1 mg/kg, po after 1 hr; assay type: ADME, organism-based
How it was run: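 At the end of the catalepsy study, 1 h after a 1 mg/kg oral dose in rats, total brain/plasma (Kp) and unbound brain/plasma (Kp,uu) ratios were determined.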

[9] = Kinetic solubility of compound at pH 6.8; assay type: physicochemical; settings: buffer, read-out: Kinetic_solubility
How it was run: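 Kinetic solubility measured at pH 6.8.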

Rattus norvegicus [10] = assay: Effect on haloperidol-induced catalepsy in rat assessed as reduction in mean latency to withdraw at 1 mg/kg, po (reference value: 43.4 +/- 4.3 sec); assay type: functional
How it was run: (§5)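 Rat haloperidol-induced catalepsy model with oral test dosing at 0.3, 1 and 3 mg/kg alongside vehicle-treated controls. Read-out is latency to withdraw, also expressed as % reversal of catalepsy. Groups compared by ANOVA.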

[11] = Cmax in Beagle dog at 3 mg/kg, po measured upto 24 hrs by LC-MS/MS analysis; assay type: ADME, organism-based, Canis lupus familiaris; set-up: route oral, dose 3 mg/kg, time <=24; settings: in vivo; how it was run: as §1
CYP1A2 [12] = biological target: T1, CYP1A2; assay: Inhibition of CYP1A2 in human liver microsomes using phenacetin as substrate preincubated for 15 mins followed by NADPH addition and measured after 8 mins by LC-MS/MS analysis; assay type: ADME; settings: human, liver microsomes, probe phenacetin; time 23 min; read-out: INH; how it was run: as §2
Rattus norvegicus [13] = assay: Effect on haloperidol-induced catalepsy in rat assessed as reduction in mean latency to withdraw at 0.3 mg/kg, po (reference value: 43.4 +/- 4.3 sec); assay type: functional; how it was run: as §5
CYP2B6 [14] = biological target: T3, CYP2B6 (Homo sapiens, UniProt P20813); assay: Induction of CYP2B6 in human hepatocytes relative to control; assay type: ADME, cell-based, Hepatocyte
T3 sequence (P20813 whole entry): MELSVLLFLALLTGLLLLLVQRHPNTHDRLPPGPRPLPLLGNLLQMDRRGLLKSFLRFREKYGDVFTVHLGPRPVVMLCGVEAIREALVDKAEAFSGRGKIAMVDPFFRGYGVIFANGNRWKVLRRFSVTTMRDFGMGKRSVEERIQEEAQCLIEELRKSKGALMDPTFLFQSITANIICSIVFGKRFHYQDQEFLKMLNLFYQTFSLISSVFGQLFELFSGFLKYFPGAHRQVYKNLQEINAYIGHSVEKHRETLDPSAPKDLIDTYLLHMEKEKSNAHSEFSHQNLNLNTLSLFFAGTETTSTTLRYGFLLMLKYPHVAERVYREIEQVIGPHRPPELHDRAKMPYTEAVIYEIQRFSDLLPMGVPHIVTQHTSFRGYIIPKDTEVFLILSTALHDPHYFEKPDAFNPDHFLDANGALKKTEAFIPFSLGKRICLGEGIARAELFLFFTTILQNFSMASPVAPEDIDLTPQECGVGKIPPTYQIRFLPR

CYP3A4 [15] = biological target: T2, CYP3A4; assay: Induction of CYP3A4 in human hepatocytes; assay type: ADME, cell-based, Hepatocyte
[16] = Ratio of free drug concentration in CSF to plasma of Sprague-Dawley rat at 1 mg/kg, iv; assay type: ADME, organism-based
Rattus norvegicus [17] = assay: Reversal of haloperidol-induced catalepsy in rat at 1.0 mg/kg, po relative to control; assay type: functional; how it was run: as §5
[18] = biological target: Sigma non-opioid intracellular receptor 1 (Homo sapiens, UniProt Q99720); assay: Inhibition of human sigma1 receptor by radioligand binding assay
Sequence of Sigma non-opioid intracellular receptor 1 (Q99720 whole entry): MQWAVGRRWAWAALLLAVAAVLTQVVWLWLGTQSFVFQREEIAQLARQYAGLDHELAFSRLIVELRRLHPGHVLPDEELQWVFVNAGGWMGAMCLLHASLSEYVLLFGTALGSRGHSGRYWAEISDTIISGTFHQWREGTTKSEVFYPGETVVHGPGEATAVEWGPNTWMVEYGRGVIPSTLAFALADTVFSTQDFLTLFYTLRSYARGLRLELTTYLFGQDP

CYP3A4 [19] = biological target: T2, CYP3A4; assay: Inhibition of CYP3A4 in human liver microsomes using midazolam as substrate preincubated for 15 mins followed by NADPH addition and measured after 8 mins by LC-MS/MS analysis; assay type: ADME; settings: human, liver microsomes, probe midazolam; time 23 min; read-out: INH; how it was run: as §2
[20] = Clearance in CD-1 mouse plasma at 1.0 mg/kg, iv measured upto 24 hrs by LC-MS/MS analysis; assay type: ADME, organism-based; how it was run: as §1
CYP2B6 [21] = biological target: T3, CYP2B6; assay: Induction of CYP2B6 in human hepatocytes; assay type: ADME, cell-based, Hepatocyte
[22] = Volume of distribution at steady state in Sprague-Dawley rat at 1.0 mg/kg, iv measured upto 24 hrs by LC-MS/MS analysis; assay type: ADME, organism-based; settings: in vivo, read-out: Vdss; how it was run: as §4
Rattus norvegicus [23] = assay: Reversal of haloperidol-induced catalepsy in rat at 0.3 mg/kg, po relative to control; assay type: functional; how it was run: as §5
[24] = biological target: Muscarinic acetylcholine receptor M5 (Homo sapiens, UniProt P08912); assay: Antagonist activity at human muscarinic M5 receptor expressed in CHO cells co-expressing Gqi5 assessed as inhibition of acetylcholine-induced calcium mobilization; assay type: functional; how it was run: as §3
Sequence of Muscarinic acetylcholine receptor M5 (P08912 whole entry): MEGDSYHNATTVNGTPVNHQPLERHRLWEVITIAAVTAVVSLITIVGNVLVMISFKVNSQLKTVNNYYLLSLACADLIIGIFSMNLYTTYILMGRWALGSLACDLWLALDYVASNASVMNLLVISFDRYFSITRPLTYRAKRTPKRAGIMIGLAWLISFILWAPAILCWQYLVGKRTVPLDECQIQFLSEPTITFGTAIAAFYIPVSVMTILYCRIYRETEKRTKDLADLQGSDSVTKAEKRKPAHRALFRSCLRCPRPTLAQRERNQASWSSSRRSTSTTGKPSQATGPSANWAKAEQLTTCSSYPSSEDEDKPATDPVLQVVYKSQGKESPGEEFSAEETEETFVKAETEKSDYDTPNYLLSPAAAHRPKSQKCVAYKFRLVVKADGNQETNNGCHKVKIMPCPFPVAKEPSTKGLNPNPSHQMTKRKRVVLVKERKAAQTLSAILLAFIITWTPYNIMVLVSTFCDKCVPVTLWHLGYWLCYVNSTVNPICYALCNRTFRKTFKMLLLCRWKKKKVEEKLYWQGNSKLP

[25] = Cmax in CD-1 mouse at 3 mg/kg, po measured upto 24 hrs by LC-MS/MS analysis; assay type: ADME, organism-based; set-up: route oral, dose 3 mg/kg, time <=24; settings: in vivo; how it was run: as §1
hERG = hERG (Homo sapiens, UniProt Q12809); assay: Inhibition of human ERG at 10 uM relative to control
Sequence of hERG (Q12809 whole entry): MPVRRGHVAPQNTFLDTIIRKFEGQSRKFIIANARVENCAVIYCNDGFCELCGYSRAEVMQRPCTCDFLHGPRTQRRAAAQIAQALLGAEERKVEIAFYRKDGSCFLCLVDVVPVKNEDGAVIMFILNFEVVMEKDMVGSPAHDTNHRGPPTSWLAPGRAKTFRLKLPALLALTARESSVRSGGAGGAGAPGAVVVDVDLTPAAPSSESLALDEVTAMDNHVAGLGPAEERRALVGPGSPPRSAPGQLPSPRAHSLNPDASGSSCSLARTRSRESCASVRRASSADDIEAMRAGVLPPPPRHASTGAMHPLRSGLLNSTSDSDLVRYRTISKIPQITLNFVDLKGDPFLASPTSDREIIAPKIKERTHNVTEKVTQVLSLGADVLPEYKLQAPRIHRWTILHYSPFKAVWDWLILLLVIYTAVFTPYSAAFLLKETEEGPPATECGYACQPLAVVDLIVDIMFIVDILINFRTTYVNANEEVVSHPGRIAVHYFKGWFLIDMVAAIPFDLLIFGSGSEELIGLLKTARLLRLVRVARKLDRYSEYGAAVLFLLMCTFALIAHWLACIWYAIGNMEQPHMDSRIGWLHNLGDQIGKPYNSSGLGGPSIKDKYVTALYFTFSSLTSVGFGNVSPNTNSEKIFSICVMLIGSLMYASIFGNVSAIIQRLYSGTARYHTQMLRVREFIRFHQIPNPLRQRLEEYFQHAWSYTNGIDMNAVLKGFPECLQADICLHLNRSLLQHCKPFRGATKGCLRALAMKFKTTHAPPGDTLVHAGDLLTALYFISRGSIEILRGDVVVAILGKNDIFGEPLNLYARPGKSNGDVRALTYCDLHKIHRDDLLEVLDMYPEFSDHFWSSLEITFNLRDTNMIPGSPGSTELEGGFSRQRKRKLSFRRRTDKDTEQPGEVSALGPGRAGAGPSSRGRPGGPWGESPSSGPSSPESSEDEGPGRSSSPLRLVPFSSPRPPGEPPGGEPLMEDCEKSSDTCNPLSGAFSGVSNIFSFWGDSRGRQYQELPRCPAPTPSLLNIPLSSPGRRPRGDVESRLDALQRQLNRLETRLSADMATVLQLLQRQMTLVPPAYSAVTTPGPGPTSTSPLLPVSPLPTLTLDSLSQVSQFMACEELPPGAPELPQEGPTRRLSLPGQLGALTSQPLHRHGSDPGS

Fc1cc(F)c(F)c(-c2ccc(N[C@H]3C[C@@H]4CN(CC5CCOCC5)C[C@@H]4C3)nn2)c1
Emax (CYP1A2 [1]): 2.1% | half-life [2]: 15 h | pEC50 (CYP1A2 [3]): 5.72 | IC50 at 8 min (CYP2D6): > 30 µM | pIC50 [4]: < 5.00 | clearance [5]: 6.1 mL/min/kg | Vd [6]: 10.6 L/kg | Emax (CYP3A4 [7]): 2.1% | Kp uu at 1 h [8]: 0.32 | solubility kinetic [9]: 85.1 µM (≈ 36.8 µg/mL) | Activity (Rattus norvegicus [10]): 21.3 s | Cmax [11]: 70 ng/mL | IC50 at 8 min (CYP1A2 [12]): > 30 µM | Activity (Rattus norvegicus [13]): 32 s | Emax (CYP2B6 [14]): 2.1% | pEC50 (CYP3A4 [15]): 5.72 | Kp uu [16]: 0.24 | Activity (Rattus norvegicus [17]): 50.9% | pKi [18]: 7.77 | IC50 at 8 min (CYP3A4 [19]): > 30 µM | clearance [20]: 17 mL/min/kg | pEC50 (CYP2B6 [21]): 5.72 | Vd [22]: 6.7 L/kg | Activity (Rattus norvegicus [23]): 26.2% | pIC50 [24]: < 5.00 | Cmax [25]: 181 ng/mL | inhibition at 10 µM (hERG): 61%
